According to ChEMBL document CHEMBL6153049, “Functionalized regioisomers of the natural product phenazines myxin and iodinin as potent inhibitors of Mycobacterium tuberculosis and human acute myeloid leukemia cells” (Eur J Med Chem, 2025):

How the values were obtained:
[1] = Cytotoxicity against rat H9c2 cells assessed as inhibition of cell viability measured after 24 hrs by WST-1 assay; format: toxicity, cell-based
How it was run: (§1)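 NRK and H9c2 seeded at 5000 cells/well in DMEM with 10 % FBS, 0.2 mM L-glutamine, penicillin/streptomycin. Compounds dissolved in DMSO; 24 h exposure. Viability read by WST-1. Hoechst 33342 nuclear morphology was checked after fixation. IC50 from four-parameter regression of WST-1 signal. Cells were mycoplasma-tested.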

MOLM-13 = test: Cytotoxicity against human MOLM-13 cells assessed as inhibition of cell viability measured after 24 hrs by WST-1 assay; format: functional, cell-based; conditions: MOLM-13, 24 h
How it was run: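 MOLM-13 seeded at 30,000 cells/well in RPMI with 10 % FBS, 0.2 mM L-glutamine, penicillin/streptomycin. Compounds dissolved in DMSO; 24 h exposure. Viability read by WST-1. Nuclear morphology checked with Hoechst 33342 after formaldehyde fixation. IC50 from four-parameter regression of WST-1 signal. Cells were mycoplasma-tested.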

[2] = Cytotoxicity against rat NRK cells assessed as inhibition of cell viability measured after 24 hrs by WST-1 assay; format: toxicity, cell-based; how it was run: as §1
[3] = system: Mycobacterium tuberculosis; test: Antimycobacterial activity against drug-sensitive Mycobacterium tuberculosis H37Rv assessed as bacterial growth inhibition measured after 1 week by MABA assay; format: functional, organism-based; conditions: 168 h
How it was run: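 Colonies grown on 7H10+OADC agar at 37 °C, then to mid-log in 7H9+OADC; about 4×10^5 CFU/mL inoculated into 7H9 with escalating compound concentrations. Incubated 37 °C for 1 week, then resazurin (0.6 mM in PBS) mixed 8:5 with 20 % Tween 80 was added and incubated overnight at 37 °C. Fluorescent resorufin read-out gave IC50.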

Compound	IC50 at 24 h [1] [µM]	IC50 (MOLM-13) [µM]	IC50 at 24 h [2] [µM]	IC50 [3] [µM]
[O-][n+]1c2cccc(O)c2[n+]([O-])c2cccc(O)c21	> 50	2	> 50	0.17
COc1cccc2c1[n+]([O-])c1cccc(O)c1[n+]2[O-]	46	1.4	77	0.014
[O-][n+]1c2ccccc2[n+]([O-])c2c(O)cccc21	> 100	11	79	0.26
COc1cc2c(cc1O)[n+]([O-])c1ccccc1[n+]2[O-]		> 100		11.1
CC(=O)Oc1cc(OC(C)=O)c2c(c1)[n+]([O-])c1ccccc1[n+]2[O-]		35		5
CCOCOc1cc(OC)c2c(c1)[n+]([O-])c1ccccc1[n+]2[O-]	> 25	5.1	> 25	0.06
[O-][n+]1c2ccccc2[n+]([O-])c2c(O)cc(O)cc21		11		0.56
CCOC(=O)COc1cc(OCC(=O)OCC)c2c(c1)[n+]([O-])c1ccccc1[n+]2[O-]	> 200	2	> 200	2.88
COc1cc(O)c2c(c1)[n+]([O-])c1ccccc1[n+]2[O-]	81	3.8	38	0.05
CCOC(=O)COc1cc(O)c2c(c1)[n+]([O-])c1ccccc1[n+]2[O-]	89	5.7	194	0.17
CCOC(=O)COc1cc(OC)c2c(c1)[n+]([O-])c1ccccc1[n+]2[O-]		10		0.25
CC(=O)Oc1cc(O)c2c(c1)[n+]([O-])c1ccccc1[n+]2[O-]		16		0.85
COc1cc(O)cc2c1[n+]([O-])c1ccccc1[n+]2[O-]	> 200	> 100	> 100	1.91
CCOc1cc(O)c2c(c1)[n+]([O-])c1ccccc1[n+]2[O-]	103	2	87	0.04
COc1cccc2c1[n+]([O-])c1ccccc1[n+]2[O-]	12	1.4	32	0.04
COc1cc(OC(C)=O)c2c(c1)[n+]([O-])c1ccccc1[n+]2[O-]	55	6.5	36	0.08
CCOC(=O)COc1cc(OC)cc2c1[n+]([O-])c1ccccc1[n+]2[O-]	19	1.4	14	2.41
CCOCOc1cc(O)c2c(c1)[n+]([O-])c1ccccc1[n+]2[O-]	> 25	3.8	> 25	0.02
COc1cc(OC)c2c(c1)[n+]([O-])c1ccccc1[n+]2[O-]	108	6	46	0.12
COCOc1cc(O)c2c(c1)[n+]([O-])c1ccccc1[n+]2[O-]	> 50	5.2	> 100	0.11
[O-][n+]1c2ccccc2[n+]([O-])c2cc(O)c(O)cc21		> 50		> 50
